Test results published in ChEMBL document CHEMBL1128471, “Reversible inhibitors of the gastric (H+/K+)-ATPase. 4. Identification of an inhibitor with an intermediate duration of action” (J Med Chem, 1995).

Key:
[1] = biological target: Potassium-transporting ATPase (Sus scrofa, UniProt P19156); test: Inhibition of K+ -stimulated gastric ATPase activity was measured using lyophilized gastric vesicles at pH 7; assay type: tissue-based, Stomach
How it was run: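 K+-stimulated ATPase activity was measured in lyophilized (permeabilized) gastric vesicles at pH 7. The value is an IC50, or percent inhibition at the stated concentration where no IC50 could be determined.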

[2] = biological target: T1, Potassium-transporting ATPase (Rattus norvegicus) (UniProt P09626+P18598); test: Inhibition of pentagastrin-stimulated gastric acid secretion in the anesthetized rat after iv administration; assay type: functional, organism-based; settings: Stomach
How it was run: (§1)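 Anesthetized, lumen-perfused rats were given pentagastrin to stimulate gastric acid secretion, and compounds were given iv. The value is an ED50 (µmol/kg iv) with 95% confidence limits, or percent inhibition ± SEM at a single 10 µmol/kg iv dose.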

[3] = system: Canis familiaris; test: Mean percent peak inhibition of histamine-stimulated gastric acid secretion in the heidenhain pouch dog following a single dose of 1 umol/kg through iv administration.; assay type: functional; settings: Canis lupus familiaris, Stomach
[4] = system: Canis familiaris; test: Mean percent peak inhibition of histamine-stimulated gastric acid secretion in the heidenhain pouch dog following a single dose of 4 umol/kg through oral administration.; assay type: functional; settings: Canis lupus familiaris, Stomach
[5] = biological target: T1, Potassium-transporting ATPase (Rattus norvegicus); test: Inhibition of pentagastrin-stimulated gastric acid secretion at a single dose of 10 umol/kg.; assay type: functional; settings: Stomach; how it was run: as §1

Sequence of Potassium-transporting ATPase (P18434 whole entry): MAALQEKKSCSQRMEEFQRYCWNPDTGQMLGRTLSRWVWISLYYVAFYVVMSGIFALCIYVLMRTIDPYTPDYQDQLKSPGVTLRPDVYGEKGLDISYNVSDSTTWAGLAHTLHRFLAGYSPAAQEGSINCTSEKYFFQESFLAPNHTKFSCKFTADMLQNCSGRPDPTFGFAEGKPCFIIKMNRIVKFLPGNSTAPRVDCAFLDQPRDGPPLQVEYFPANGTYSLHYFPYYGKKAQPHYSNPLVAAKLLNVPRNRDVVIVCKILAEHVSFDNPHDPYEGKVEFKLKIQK
Sequence of Potassium-transporting ATPase (P19156 whole entry): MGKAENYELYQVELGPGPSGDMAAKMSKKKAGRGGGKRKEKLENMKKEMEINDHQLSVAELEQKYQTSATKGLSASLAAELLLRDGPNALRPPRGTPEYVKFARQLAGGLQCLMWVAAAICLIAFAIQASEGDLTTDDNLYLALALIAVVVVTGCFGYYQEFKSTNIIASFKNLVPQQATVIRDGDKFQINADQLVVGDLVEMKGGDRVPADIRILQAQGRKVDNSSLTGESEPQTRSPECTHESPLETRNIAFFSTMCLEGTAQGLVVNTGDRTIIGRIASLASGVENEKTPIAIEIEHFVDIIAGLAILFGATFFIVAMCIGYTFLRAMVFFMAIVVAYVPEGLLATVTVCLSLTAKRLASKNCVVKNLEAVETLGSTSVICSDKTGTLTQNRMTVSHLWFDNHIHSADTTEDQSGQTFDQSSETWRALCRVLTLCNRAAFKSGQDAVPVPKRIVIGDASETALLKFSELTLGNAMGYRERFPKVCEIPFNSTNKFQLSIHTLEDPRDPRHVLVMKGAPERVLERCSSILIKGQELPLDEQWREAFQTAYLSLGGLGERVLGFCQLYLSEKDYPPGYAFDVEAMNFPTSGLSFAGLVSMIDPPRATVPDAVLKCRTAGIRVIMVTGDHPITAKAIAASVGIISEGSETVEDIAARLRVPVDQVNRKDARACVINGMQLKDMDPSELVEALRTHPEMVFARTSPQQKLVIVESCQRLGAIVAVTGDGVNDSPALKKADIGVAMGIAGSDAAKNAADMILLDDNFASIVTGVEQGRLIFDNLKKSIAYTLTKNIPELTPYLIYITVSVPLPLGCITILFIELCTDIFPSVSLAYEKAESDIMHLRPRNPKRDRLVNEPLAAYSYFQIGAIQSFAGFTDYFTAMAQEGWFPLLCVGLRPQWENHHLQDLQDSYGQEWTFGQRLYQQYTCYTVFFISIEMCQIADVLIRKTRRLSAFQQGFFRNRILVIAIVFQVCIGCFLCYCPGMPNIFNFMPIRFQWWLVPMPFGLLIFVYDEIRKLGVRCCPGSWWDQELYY

SMILES	IC50 [1] [nM]	ED50 [2] [µmol/kg]	inhibition in vivo at 1 µmol/kg [3] [%]	inhibition in vivo at 4 µmol/kg [4] [%]	inhibition [5] [%]
CCCC(=O)c1cnc2c(C)cccc2c1Nc1ccc(OC)cc1C	1700	4.7	–	–	–
CCCC(=O)c1cnc2c(OCCOC)cccc2c1Nc1ccc(F)cc1C	3500	2.91	65	46	–
CCCC(=O)c1cnc2c(OC)cccc2c1Nc1ccccc1OC	1500	3.56	73	18	–
CCC(=O)c1cnc2c(CO)cccc2c1Nc1ccccc1C	380	–	83	35	74
Cc1cc(O)ccc1Nc1c(C(=O)C(C)C)cnc2c(CO)cccc12	36	1.72	47	–	–
CCCC(=O)c1cnc2c(C)cccc2c1Nc1ccccc1CC	2900	3.05	66	–	–
Cc1ccccc1Nc1c(C(=O)C(C)C)cnc2c(OCCO)cccc12	990	2.07	56	54	–
CCCC(=O)c1cnc2c(OCCOC)cccc2c1Nc1ccccc1C	–	2.75	51	81	–
CCCC(=O)c1cnc2c(C(=O)OC)cccc2c1Nc1ccccc1C	580	13.4	–	–	–
CCCC(=O)c1cnc2c(OC)cccc2c1Nc1ccccc1C	1700	2.6	67	83	–
CCCC(=O)c1cnc2c(C)cccc2c1Nc1ccc(OC)cc1OC	2400	3.9	41	–	–
CCC(=O)c1cnc2c(OCCO)cccc2c1Nc1ccccc1C	760	1.72	82	82	–
CCC(=O)c1cnc2c(CO)cccc2c1Nc1ccc(O)cc1C	180	–	59	24	90
CCC(=O)c1cnc2c(OCCO)cccc2c1Nc1ccc(F)cc1C	2000	2.85	58	72	–
CCCC(=O)c1cnc2c(OCCO)cccc2c1Nc1ccc(F)cc1C	–	2.92	44	80	–
CCCC(=O)c1cnc2c(OC)cccc2c1Nc1ccc(F)cc1C	2300	3.9	36	64	–
CCCC(=O)c1cnc2c(C(C)O)cccc2c1Nc1ccc(O)cc1C (centres undefined)	61	2.74	30	–	–
CCC(=O)c1cnc2c(Oc3ccccn3)cccc2c1Nc1c(C)cccc1C	4700	–	81	–	77
CCCC(=O)c1cnc2c(OC)cccc2c1Nc1ccc(OC(=O)CC)cc1C	19000	–	–	45	–
CCCC(=O)c1cnc2c(OC)cccc2c1Nc1ccc(O)cc1C	210	1.98	76	46	–
CCCC(=O)c1cnc2c(CCCO)cccc2c1Nc1ccccc1C	2600	–	–	48	63
CCCC(=O)c1cnc2c(C)cccc2c1Nc1c(C)cccc1C	3100	2.88	45	–	–
CCCC(=O)c1cnc2c(/C=C/CO)cccc2c1Nc1ccccc1C	2300	–	17	–	68
CCC(=O)c1cnc2c(OCCOC)cccc2c1Nc1ccccc1C	780	1.92	80	66	–
CCCC(=O)c1cnc2c(OCCOCCO)cccc2c1Nc1ccccc1C	–	1.89	52	–	–

SMILES	IC50 [1] [nM]	ED50 [2] [µmol/kg]	inhibition in vivo at 1 µmol/kg [3] [%]	inhibition in vivo at 4 µmol/kg [4] [%]	inhibition [5] [%]
CCCC(=O)c1cnc2ccccc2c1Nc1ccccc1C	–	5.45	–	–	–
CCCC(=O)c1cnc2c(CO)cccc2c1Nc1ccccc1C	–	1.72	39	56	–
Cc1cc(F)ccc1Nc1c(C(=O)C(C)C)cnc2c(CO)cccc12	–	3.57	59	42	–
CCCC(=O)c1cnc2c(OC)cccc2c1Nc1ccccc1OCC	2000	4.9	–	–	–
CCCC(=O)c1cnc2c(C)cccc2c1Nc1ccccc1OC	2200	3.98	–	–	–
CCCC(=O)c1cnc2c(OCCO)cccc2c1Nc1ccccc1C	–	2.4	64	96	–
CCCC(=O)c1cnc2c(OC)cccc2c1Nc1ccccc1CC	890	2.35	77	85	–
COCCOc1cccc2c(Nc3ccccc3C)c(C(=O)C(C)C)cnc12	1400	3.61	65	86	–
CCCC(=O)c1cnc2c(C(C)O)cccc2c1Nc1ccccc1C (centres undefined)	370	3.69	46	49	–
CCCC(=O)c1cnc2c(OCCOCCOCCO)cccc2c1Nc1ccccc1C	–	–	20	78	–
CCCC(=O)c1cnc2c(OC)cccc2c1Nc1c(C)cc(C)cc1C	3100	10.8	–	–	–
CCCC(=O)c1cnc2c(CO)cccc2c1Nc1ccc(O)cc1C	–	2.09	64	29	–
CCCC(=O)c1cnc2c(OC)cccc2c1Nc1c(C)cc(O)cc1C	500	6.4	32	25	–
CCCC(=O)c1cnc2c(Oc3cnccn3)cccc2c1Nc1ccccc1C	2000	2.9	49	43	–
CCCC(=O)c1cnc2c(OC)cccc2c1Nc1ccc(OC)cc1C	1270	7.61	71	–	–
CCCC(=O)c1cnc2c(OC)cccc2c1Nc1cccc(C)c1C	1400	–	77	67	60
CCCC(=O)c1cnc2c(OCCCN(C)C)cccc2c1Nc1ccccc1C	390	–	14	–	43
Cc1cc(F)ccc1Nc1c(C(=O)C(C)C)cnc2c(OCCO)cccc12	1600	4.2	66	75	–
Cc1ccccc1Nc1c(C(=O)C(C)C)cnc2c(CO)cccc12	–	1.86	–	–	–
CCCC(=O)c1cnc2c(OCCCNC(C)=O)cccc2c1Nc1c(C)cccc1C	1800	–	86	40	75
CCCC(=O)c1cnc2c(C)cccc2c1Nc1ccccc1C	3000	3.12	38	–	–
CCCC(=O)c1cnc2c(C=O)cccc2c1Nc1ccccc1C	1200	–	51	–	64
CCCC(=O)c1cnc2c(OCCCNc3ccccn3)cccc2c1Nc1c(C)cccc1C	900	–	–	–	49
CCCC(=O)c1cnc2c(O)cccc2c1Nc1ccc(F)cc1C	7600	–	–	–	33
CCCC(=O)c1cnc2c(OC)cccc2c1Nc1c(OC)cc(OC)cc1OC	4600	–	–	–	24
